Measured values: ChEMBL document CHEMBL4396871, “Leveraging a Low-Affinity Diazaspiro Orthosteric Fragment to Reduce Dopamine D3 Receptor (D3R) Ligand Promiscuity across Highly Conserved Aminergic G-Protein-Coupled Receptors (GPCRs)” (J Med Chem, 2019)

What was measured:
Histamine H3 receptor [1] = target: T1, Histamine H3 receptor (Homo sapiens, UniProt Q9Y5N1); assay: Displacement of [3H]-alpha-methylhistamine from human histamine H3 receptor stably expressed in HEK Flp-In cells at 10 uM after 90 mins by microbeta scintillation counting method relative to control; type: cell-based
T1 sequence (Q9Y5N1 whole entry): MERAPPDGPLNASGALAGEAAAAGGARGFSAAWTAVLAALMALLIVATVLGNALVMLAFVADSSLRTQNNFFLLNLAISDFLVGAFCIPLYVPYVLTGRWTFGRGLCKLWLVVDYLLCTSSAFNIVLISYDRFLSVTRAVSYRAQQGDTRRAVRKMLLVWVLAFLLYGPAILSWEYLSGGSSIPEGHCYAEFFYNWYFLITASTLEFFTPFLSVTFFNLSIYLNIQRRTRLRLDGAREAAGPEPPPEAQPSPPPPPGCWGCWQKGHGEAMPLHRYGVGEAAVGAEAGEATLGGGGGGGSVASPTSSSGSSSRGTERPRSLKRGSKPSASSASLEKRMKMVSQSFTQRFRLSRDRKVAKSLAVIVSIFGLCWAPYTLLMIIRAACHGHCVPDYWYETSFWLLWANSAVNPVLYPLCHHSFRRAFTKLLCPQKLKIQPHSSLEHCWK
Method in brief: (§1)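 Primary screen at 10 μM compound, expressed as % receptor inhibition, from at least three experiments.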

D(1B) dopamine receptor [2] = target: T2, D(1B) dopamine receptor (Homo sapiens, UniProt P21918); assay: Displacement of [3H]-SCH23390 from recombinant human D5 receptor transiently expressed in HEK cell membranes measured after 90 mins by microbeta scintillation counting method
T2 sequence (P21918 whole entry): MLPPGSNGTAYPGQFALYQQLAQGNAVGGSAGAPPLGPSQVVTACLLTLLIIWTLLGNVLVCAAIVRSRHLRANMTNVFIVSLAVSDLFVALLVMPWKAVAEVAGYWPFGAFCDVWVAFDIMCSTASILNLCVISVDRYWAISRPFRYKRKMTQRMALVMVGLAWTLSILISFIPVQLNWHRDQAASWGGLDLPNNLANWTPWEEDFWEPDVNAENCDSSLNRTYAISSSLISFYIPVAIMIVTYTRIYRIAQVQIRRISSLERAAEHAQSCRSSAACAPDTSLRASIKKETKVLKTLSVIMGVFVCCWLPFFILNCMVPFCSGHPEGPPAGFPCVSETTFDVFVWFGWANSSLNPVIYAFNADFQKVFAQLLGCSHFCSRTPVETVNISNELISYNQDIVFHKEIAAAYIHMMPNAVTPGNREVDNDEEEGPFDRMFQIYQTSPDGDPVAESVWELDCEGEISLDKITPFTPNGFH

[3] = target: Alpha-1B adrenergic receptor (Homo sapiens, UniProt P35368); assay: Displacement of [3H]-prazosin from recombinant human alpha1B adrenergic receptor transiently expressed in HEKT cells measured after 90 mins by microbeta scintillation counting method; type: cell-based
Alpha-1B adrenergic receptor, sequence (P35368 whole entry): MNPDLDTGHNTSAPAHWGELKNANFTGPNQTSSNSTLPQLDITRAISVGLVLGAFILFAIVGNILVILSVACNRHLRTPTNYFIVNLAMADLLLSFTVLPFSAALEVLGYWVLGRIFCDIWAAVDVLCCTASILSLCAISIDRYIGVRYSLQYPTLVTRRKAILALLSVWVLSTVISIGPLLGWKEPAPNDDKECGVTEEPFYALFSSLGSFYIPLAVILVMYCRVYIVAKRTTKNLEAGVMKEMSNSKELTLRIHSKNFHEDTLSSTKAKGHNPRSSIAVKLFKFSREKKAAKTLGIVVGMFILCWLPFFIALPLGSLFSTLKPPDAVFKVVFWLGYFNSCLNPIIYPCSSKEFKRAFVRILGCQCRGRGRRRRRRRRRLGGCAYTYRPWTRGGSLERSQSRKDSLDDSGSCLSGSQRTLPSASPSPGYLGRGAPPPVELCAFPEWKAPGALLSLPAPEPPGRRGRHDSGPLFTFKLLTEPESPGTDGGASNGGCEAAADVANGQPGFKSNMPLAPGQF

Histamine H1 receptor = Histamine H1 receptor (Homo sapiens, UniProt P35367); assay: Displacement of [3H]-pyrilamine from recombinant human H1 receptor stably expressed in HEK cell membranes measured after 90 mins by microbeta scintillation counting method
Histamine H1 receptor, sequence (P35367 whole entry): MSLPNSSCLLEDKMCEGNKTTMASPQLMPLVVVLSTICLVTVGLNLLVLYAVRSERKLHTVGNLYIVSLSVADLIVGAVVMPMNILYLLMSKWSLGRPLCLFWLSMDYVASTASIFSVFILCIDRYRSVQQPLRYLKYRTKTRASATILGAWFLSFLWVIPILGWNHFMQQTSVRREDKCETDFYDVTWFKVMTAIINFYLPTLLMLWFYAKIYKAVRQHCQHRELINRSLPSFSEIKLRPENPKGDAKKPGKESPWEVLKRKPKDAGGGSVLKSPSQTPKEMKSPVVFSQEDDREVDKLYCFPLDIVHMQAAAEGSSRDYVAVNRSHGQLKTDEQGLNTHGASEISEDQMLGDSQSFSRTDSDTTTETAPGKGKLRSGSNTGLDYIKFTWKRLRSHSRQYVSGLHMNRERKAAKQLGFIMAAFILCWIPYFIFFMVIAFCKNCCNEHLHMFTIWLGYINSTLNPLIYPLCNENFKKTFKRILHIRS

[4] = target: Alpha-1A adrenergic receptor (Homo sapiens, UniProt P35348); assay: Displacement of [3H]-prazosin from recombinant human alpha1A adrenergic receptor measured after 90 mins by microbeta scintillation counting method
Alpha-1A adrenergic receptor, sequence (P35348 whole entry): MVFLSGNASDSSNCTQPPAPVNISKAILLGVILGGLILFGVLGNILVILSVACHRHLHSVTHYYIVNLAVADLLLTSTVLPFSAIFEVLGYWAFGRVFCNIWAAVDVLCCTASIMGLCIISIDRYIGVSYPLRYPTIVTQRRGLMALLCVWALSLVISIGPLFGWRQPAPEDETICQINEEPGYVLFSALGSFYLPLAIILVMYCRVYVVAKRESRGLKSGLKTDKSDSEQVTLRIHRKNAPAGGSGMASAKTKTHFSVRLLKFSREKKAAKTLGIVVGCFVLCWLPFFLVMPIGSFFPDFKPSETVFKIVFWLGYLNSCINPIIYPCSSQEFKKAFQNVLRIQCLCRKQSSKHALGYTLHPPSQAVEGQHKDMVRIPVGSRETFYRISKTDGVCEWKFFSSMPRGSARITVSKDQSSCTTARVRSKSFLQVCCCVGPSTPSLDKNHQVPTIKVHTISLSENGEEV

[5] = target: Neuronal acetylcholine receptor; alpha4/beta4 (Homo sapiens) (UniProt P30926+P43681); assay: Displacement of [3H]-epibatidine from recombinant human alpha4beta4 nACHR stably expressed in HEK cells at 10 uM measured after 90 mins by microbeta scintillation counting method relative to control; type: cell-based; method in brief: as §1
[6] = target: Muscarinic acetylcholine receptor M3 (Homo sapiens, UniProt P20309); assay: Displacement of [3H]-QNB/[3H]-NMS from human muscarinic M3 receptor expressed in stable CHO cells at 10 uM after 90 mins by microbeta scintillation counting method relative to control; type: cell-based; method in brief: as §1
[7] = target: T3, Sodium-dependent noradrenaline transporter (Homo sapiens, UniProt P23975); assay: Displacement of [3H]-nisoxetine from recombinant human NET stably expressed in HEK cells at 10 uM measured after 90 mins by microbeta scintillation counting method relative to control; type: cell-based; method in brief: as §1
T3 sequence (P23975 whole entry): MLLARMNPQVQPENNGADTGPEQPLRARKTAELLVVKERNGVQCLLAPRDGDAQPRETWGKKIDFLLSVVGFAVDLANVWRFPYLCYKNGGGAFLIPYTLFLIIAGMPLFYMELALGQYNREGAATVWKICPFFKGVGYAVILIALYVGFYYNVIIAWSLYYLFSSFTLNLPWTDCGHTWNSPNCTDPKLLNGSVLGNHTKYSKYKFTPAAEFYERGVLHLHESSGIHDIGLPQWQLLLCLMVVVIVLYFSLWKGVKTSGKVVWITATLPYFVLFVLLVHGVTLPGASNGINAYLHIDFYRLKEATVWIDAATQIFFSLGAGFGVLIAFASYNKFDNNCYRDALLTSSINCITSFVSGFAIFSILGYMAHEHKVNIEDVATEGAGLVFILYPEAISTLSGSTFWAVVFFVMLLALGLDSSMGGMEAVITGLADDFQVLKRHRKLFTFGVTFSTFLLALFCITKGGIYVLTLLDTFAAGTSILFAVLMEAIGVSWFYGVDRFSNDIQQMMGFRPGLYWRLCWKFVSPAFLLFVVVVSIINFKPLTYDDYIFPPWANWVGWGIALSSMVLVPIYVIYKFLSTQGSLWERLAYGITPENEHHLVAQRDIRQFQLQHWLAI

[8] = target: 5-hydroxytryptamine receptor 2A (Homo sapiens, UniProt P28223); assay: Displacement of [3H]-ketanserin from 5HT2A receptor (unknown origin) measured after 90 mins by microbeta scintillation counting method
[9] = target: T4, Sodium-dependent serotonin transporter (Homo sapiens, UniProt P31645); assay: Displacement of [3H]-citalopram from recombinant human SERT stably expressed in HEK cells at 10 uM measured after 90 mins by microbeta scintillation counting method relative to control; type: cell-based; method in brief: as §1
[10] = target: Muscarinic acetylcholine receptor M4 (Homo sapiens) (UniProt P08173); assay: Displacement of [3H]-QNB/[3H]-NMS from human muscarinic M4 receptor expressed in stable CHO cells at 10 uM after 90 mins by microbeta scintillation counting method relative to control; type: cell-based; method in brief: as §1
[11] = target: T5, Alpha-2B adrenergic receptor (Homo sapiens, UniProt P18089); assay: Displacement of [3H]-rauwolscine from recombinant human alpha2B adrenergic receptor transiently expressed in HEKT cells measured after 90 mins by microbeta scintillation counting method; type: cell-based
T5 sequence (P18089 whole entry): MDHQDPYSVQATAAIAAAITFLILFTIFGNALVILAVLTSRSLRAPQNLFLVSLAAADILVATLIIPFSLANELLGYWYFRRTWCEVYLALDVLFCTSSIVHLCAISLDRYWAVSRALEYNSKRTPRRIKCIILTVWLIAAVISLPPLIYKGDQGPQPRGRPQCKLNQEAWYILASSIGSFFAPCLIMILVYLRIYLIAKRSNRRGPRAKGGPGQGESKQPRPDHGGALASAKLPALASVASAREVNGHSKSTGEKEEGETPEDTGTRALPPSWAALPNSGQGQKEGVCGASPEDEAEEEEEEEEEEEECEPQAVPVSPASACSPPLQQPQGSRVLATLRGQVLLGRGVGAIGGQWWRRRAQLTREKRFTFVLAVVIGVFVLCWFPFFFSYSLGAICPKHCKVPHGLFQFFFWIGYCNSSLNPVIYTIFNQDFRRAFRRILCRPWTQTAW

[12] = target: Neuronal acetylcholine receptor; alpha4/beta2 (Homo sapiens) (UniProt P17787+P43681); assay: Displacement of [3H]-epibatidine from recombinant human alpha4beta2 nACHR stably expressed in HEK cells at 10 uM measured after 90 mins by microbeta scintillation counting method relative to control; type: cell-based; method in brief: as §1
D(3) dopamine receptor = D(3) dopamine receptor (Homo sapiens, UniProt P35462); assay: Antagonist activity at recombinant human D3 receptor expressed in CHOK1 cells assessed as inhibition of dopamine-induced beta arrestin2 recruitment preincubated for 30 mins followed by dopamine addition and measured after 90 mins by coelenterazine-based beta-galactosidase reporter gene assay; type: cell-based
D(3) dopamine receptor, sequence (P35462 whole entry): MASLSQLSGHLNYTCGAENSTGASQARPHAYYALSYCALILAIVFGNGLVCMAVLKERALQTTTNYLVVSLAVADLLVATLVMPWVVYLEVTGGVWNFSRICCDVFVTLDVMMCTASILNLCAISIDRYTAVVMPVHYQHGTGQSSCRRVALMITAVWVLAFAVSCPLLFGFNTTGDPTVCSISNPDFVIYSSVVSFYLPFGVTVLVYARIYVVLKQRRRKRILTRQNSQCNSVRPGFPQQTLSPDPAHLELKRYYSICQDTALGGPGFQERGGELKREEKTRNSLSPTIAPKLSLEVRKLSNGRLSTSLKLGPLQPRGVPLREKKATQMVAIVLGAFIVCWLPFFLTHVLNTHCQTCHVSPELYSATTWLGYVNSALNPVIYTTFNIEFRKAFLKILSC

[13] = target: T6, 5-hydroxytryptamine receptor 7 (Homo sapiens, UniProt P34969); assay: Displacement of [3H]-LSD from recombinant human 5HT7A receptor stably expressed in HEK cell membranes measured after 90 mins by microbeta scintillation counting method
T6 sequence (P34969 whole entry): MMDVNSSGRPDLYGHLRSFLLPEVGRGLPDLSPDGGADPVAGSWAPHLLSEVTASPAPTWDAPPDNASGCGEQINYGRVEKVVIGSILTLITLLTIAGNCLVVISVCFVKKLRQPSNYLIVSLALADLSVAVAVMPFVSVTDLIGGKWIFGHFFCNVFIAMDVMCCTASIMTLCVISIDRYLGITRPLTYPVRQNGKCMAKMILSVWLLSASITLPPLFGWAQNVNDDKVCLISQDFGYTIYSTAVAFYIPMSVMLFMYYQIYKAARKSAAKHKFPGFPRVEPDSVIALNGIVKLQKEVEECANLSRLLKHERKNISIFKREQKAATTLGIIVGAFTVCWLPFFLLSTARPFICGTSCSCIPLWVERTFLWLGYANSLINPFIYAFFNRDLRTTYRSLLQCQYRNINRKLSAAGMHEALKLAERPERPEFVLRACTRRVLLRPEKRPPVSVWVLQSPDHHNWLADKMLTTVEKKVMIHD

D2 dopamine receptor [14] = target: T7, D2 dopamine receptor (Homo sapiens, UniProt P14416); assay: Agonist activity at recombinant human D2 receptor expressed in CHOK1 cells assessed as induction of beta arrestin2 recruitment measured after 30 mins by coelenterazine-based beta-galactosidase reporter gene assay; type: ADME, cell-based
T7 sequence (P14416 whole entry): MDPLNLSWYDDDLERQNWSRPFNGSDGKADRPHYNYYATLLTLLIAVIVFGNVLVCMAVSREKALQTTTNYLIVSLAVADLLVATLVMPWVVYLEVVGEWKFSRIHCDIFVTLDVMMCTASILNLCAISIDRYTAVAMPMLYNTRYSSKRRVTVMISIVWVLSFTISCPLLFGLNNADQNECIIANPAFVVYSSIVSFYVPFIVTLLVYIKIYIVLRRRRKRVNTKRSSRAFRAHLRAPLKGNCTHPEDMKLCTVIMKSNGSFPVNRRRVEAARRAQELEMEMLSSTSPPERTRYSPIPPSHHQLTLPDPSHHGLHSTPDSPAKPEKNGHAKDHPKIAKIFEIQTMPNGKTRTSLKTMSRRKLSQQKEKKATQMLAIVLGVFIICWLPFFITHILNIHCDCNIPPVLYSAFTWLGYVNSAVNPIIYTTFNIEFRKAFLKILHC

D2 dopamine receptor [15] = target: T7, D2 dopamine receptor; assay: Displacement of [3H]N-methylspiperone from recombinant human D2 receptor stably expressed in fibroblast measured after 90 mins by microbeta scintillation counting method
[16] = target: 5-hydroxytryptamine receptor 1B (Homo sapiens, UniProt P28222); assay: Displacement of [3H]-5-CT from recombinant human 5HT1B receptor stably expressed in HEK cell membranes measured after 90 mins by microbeta scintillation counting method
[17] = target: Nicotinic acetylcholine receptor alpha2/beta2 (Homo sapiens) (UniProt P02708+P17787); assay: Displacement of [3H]-epibatidine from recombinant human alpha2beta2 nACHR stably expressed in HEK cells at 10 uM measured after 90 mins by microbeta scintillation counting method relative to control; type: cell-based; method in brief: as §1
[18] = target: 5-hydroxytryptamine receptor 2C (Homo sapiens) (UniProt P28335); assay: Displacement of [3H]-mesulergine from recombinant human 5HT2C receptor transiently expressed in HEKT cell membranes at 10 uM measured after 90 mins by microbeta scintillation counting method relative to control; method in brief: as §1
Histamine H3 receptor [19] = target: T1, Histamine H3 receptor; assay: Displacement of [3H]-alpha-methylhistamine from human histamine H3 receptor stably expressed in HEK Flp-In cells after 90 mins by microbeta scintillation counting method; type: cell-based
[20] = target: Alpha-2A adrenergic receptor (Homo sapiens, UniProt P08913); assay: Displacement of [3H]-rauwolscine from recombinant human alpha2A adrenergic receptor stably expressed in MDCK cells at 10 uM measured after 90 mins by microbeta scintillation counting method relative to control; type: cell-based; settings: probe [3H]-rauwolscine
[21] = target: T4, Sodium-dependent serotonin transporter; assay: Displacement of [3H]-citalopram from recombinant human SERT stably expressed in HEK cells measured after 90 mins by microbeta scintillation counting method; type: cell-based
[22] = target: T6, 5-hydroxytryptamine receptor 7; assay: Displacement of [3H]-LSD from recombinant human 5HT7A receptor stably expressed in HEK cell membranes at 10 uM measured after 90 mins by microbeta scintillation counting method relative to control; method in brief: as §1
[23] = target: T5, Alpha-2B adrenergic receptor; assay: Displacement of [3H]-rauwolscine from recombinant human alpha2B adrenergic receptor transiently expressed in HEKT cells at 10 uM measured after 90 mins by microbeta scintillation counting method relative to control; type: cell-based; settings: probe [3H]-rauwolscine
D(1B) dopamine receptor [24] = target: T2, D(1B) dopamine receptor; assay: Displacement of [3H]-SCH23390 from recombinant human D5 receptor transiently expressed in HEK cell membranes at 10 uM measured after 90 mins by microbeta scintillation counting method relative to control; method in brief: as §1
[25] = target: D(4) dopamine receptor (Homo sapiens) (UniProt P21917); assay: Displacement of [3H]N-methylspiperone from recombinant human D4 receptor stably expressed in HEK cell membranes at 10 uM measured after 90 mins by microbeta scintillation counting method relative to control
[26] = target: Muscarinic acetylcholine receptor M4 (Homo sapiens, UniProt P08173); assay: Displacement of [3H]-QNB/[3H]-NMS from human muscarinic M4 receptor expressed in stable CHO cells after 90 mins by microbeta scintillation counting method; type: cell-based
[27] = target: T3, Sodium-dependent noradrenaline transporter; assay: Displacement of [3H]-nisoxetine from recombinant human NET stably expressed in HEK cells measured after 90 mins by microbeta scintillation counting method; type: cell-based

Structure (SMILES): COc1ccccc1N1CCN(CCCSc2nnc(-c3ccccc3)n2C)CC1
- inhibition (Histamine H3 receptor [1]): < 50%
- Ki (D(1B) dopamine receptor [2]): 3020 nM
- Ki [3]: 94 nM
- Ki (Histamine H1 receptor): 40 nM
- Ki [4]: 49 nM
- inhibition [5]: < 50%
- inhibition [6]: < 50%
- inhibition [7]: < 50%
- Ki [8]: 1410 nM
- inhibition [9]: < 50%
- inhibition [10]: < 50%
- Ki [11]: 241 nM
- inhibition [12]: < 50%
- IC50 (D(3) dopamine receptor): 8.7 nM
- Ki [13]: 128 nM
- EC50 (D2 dopamine receptor [14]; read-out: EC50): 254 nM
- Ki (D2 dopamine receptor [15]): 577 nM
- Ki [16]: 2030 nM
- inhibition [17]: < 50%

Structure (SMILES): COc1ccccc1N1CCC2(CCN(CCCSc3nnc(-c4ccccc4)n3C)CC2)CC1
- inhibition [18]: < 50%
- Ki (Histamine H3 receptor [19]): 509 nM
- Ki [3]: 2170 nM
- inhibition at […], 10 µM [20]: < 50%
- Ki (Histamine H1 receptor): 8 nM
- Ki [21]: 295 nM
- Ki [4]: 2180 nM
- inhibition [22]: < 50%
- inhibition [5]: < 50%
- inhibition at […], 10 µM [23]: < 50%
- inhibition (D(1B) dopamine receptor [24]): < 50%
- inhibition [25]: < 50%
- inhibition [12]: < 50%
- IC50 (D(3) dopamine receptor): 41.4 nM
- EC50 (D2 dopamine receptor [14]): Not Active
- Ki [26]: 590 nM
- Ki [27]: 931 nM
- inhibition [17]: < 50%
